Assay results published in ChEMBL document CHEMBL2040825, “Synthesis and cytotoxicity of 3,4-disubstituted-5-(3,4,5-trimethoxyphenyl)-4H-1,2,4-triazoles and novel 5,6-dihydro-[1,2,4]triazolo[3,4-b][1,3,4]thiadiazole derivatives bearing 3,4,5-trimethoxyphenyl moiety” (Bioorg Med Chem Lett, 2012).

Columns and labels:
Type in all cases: functional, cell-based
HT-29 = test: Cytotoxicity against human HT-29 cells after 48 hrs by MTT assay; conditions: HT-29, 48 h
Procedure, shortened: (§1)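 Cells grown in DMEM with 10% FBS and passaged by trypsinization at 70-80% confluence. Seeding density was 8 × 10^4 cells/well for MKN45, HT-29 and MCF-7 and 5 × 10^4 cells/well for HepG2, then 24 h attachment at 37 °C. Compounds from 10 mM DMSO stock were diluted in medium and applied for 48 h at 37 °C, with 0.1% DMSO as negative control.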

MKN-45 = test: Cytotoxicity against human MKN45 cells after 48 hrs by MTT assay; conditions: MKN-45, 48 h; procedure, shortened: as §1
MCF7 = test: Cytotoxicity against human MCF7 cells after 48 hrs by MTT assay; conditions: MCF7, 48 h; procedure, shortened: as §1
HepG2 = test: Cytotoxicity against human HepG2 cells after 48 hrs by MTT assay; conditions: HepG2, 48 h; procedure, shortened: as §1

| Compound | IC50 (HT-29) | IC50 (MKN-45) | IC50 (MCF7) | IC50 (HepG2) |
| --- | --- | --- | --- | --- |
| COc1cc(-c2nnc(SC)n2/N=C/c2ccccc2)cc(OC)c1OC | > 200 µM | 28.5 µM | > 200 µM | > 200 µM |
| COc1cc(-c2nnc(SCc3ccccc3)n2/N=C/c2ccccc2)cc(OC)c1OC | > 200 µM | > 200 µM | > 200 µM | > 200 µM |
| COc1cc(-c2nnc(SCc3ccc(F)cc3)n2/N=C/c2ccccc2)cc(OC)c1OC | > 200 µM | > 200 µM | > 200 µM | > 200 µM |
| COc1cc(-c2nnc(SCc3ccccc3Cl)n2/N=C/c2ccccc2)cc(OC)c1OC | > 200 µM | > 200 µM | > 200 µM | 31.7 µM |
| COc1ccc(/C=N/n2c(SC)nnc2-c2cc(OC)c(OC)c(OC)c2)c(OC)c1 | 144 µM | > 200 µM | > 200 µM | > 200 µM |
| COc1ccc(/C=N/n2c(SCc3ccc(F)cc3)nnc2-c2cc(OC)c(OC)c(OC)c2)c(OC)c1 | 126 µM | > 200 µM | > 200 µM | > 200 µM |
| COc1ccc(/C=N/n2c(SCc3ccccc3Cl)nnc2-c2cc(OC)c(OC)c(OC)c2)c(OC)c1 | > 200 µM | > 200 µM | 63.7 µM | > 200 µM |
| COc1ccc(/C=N/n2c(SCc3ccccc3)nnc2-c2cc(OC)c(OC)c(OC)c2)c(OC)c1 | > 200 µM | 49 µM | 153 µM | 60.9 µM |
| CCOC(=O)CSc1nnc(-c2cc(OC)c(OC)c(OC)c2)n1/N=C/c1ccc(OC)cc1OC | > 200 µM | > 200 µM | > 200 µM | > 200 µM |
| COc1cc(-c2nnc3n2NC(CC(=O)c2ccc(C)cc2)(c2ccccc2)S3)cc(OC)c1OC (stereo not given) | 151 µM | 7.47 µM | > 200 µM | 0.58 µM |
| CCOC(=O)CC1(c2ccccc2)Nn2c(nnc2-c2cc(OC)c(OC)c(OC)c2)S1 (stereo not given) | > 200 µM | > 200 µM | > 200 µM | > 200 µM |
| COc1ccc(C2(CC(=O)c3ccc(C)cc3)Nn3c(nnc3-c3cc(OC)c(OC)c(OC)c3)S2)c(OC)c1 (stereo not given) | 66.8 µM | 13.8 µM | 10.9 µM | 3.17 µM |
| COc1cccc2c1C(=O)c1c(O)c3c(c(O)c1C2=O)C[C@@](O)(C(=O)CO)C[C@@H]3O[C@H]1C[C@H](N)[C@H](O)[C@H](C)O1 [DOXORUBICIN] |  | 0.168 µM |  | 5.57 µM |
